Measurements taken from ChEMBL document CHEMBL4330056, “Synthesis and Cytotoxic and Antiviral Profiling of Pyrrolo- and Furo-Fused 7-Deazapurine Ribonucleosides” (J Med Chem, 2018).
Calls of active or inactive are those of the source. The calls are words filed in the database; no cut-off is given here.

Legend:
CCRF-CEM [1] = experiment: Induction of cell cycle arrest in human CCRF-CEM cells assessed as accumulation at G2/M phase at IC50 concentration after 24 hrs by propidium iodide-staining based flow cytometry (reference value: 19.22%); assay type: functional
HCT-116 [2] = experiment: Antiproliferative activity against p53 gene knocked out human HCT116 cells after 3 days by MTS assay; assay type: functional, cell-based; settings: HCT-116, 72 h
U2OS = experiment: Antiproliferative activity against human U2OS cells after 3 days by MTS assay; assay type: functional, cell-based; settings: 72 h
BJ = experiment: Antiproliferative activity against human BJ cells after 3 days by MTS assay; settings: 72 h
CCRF-CEM [3] = experiment: Inhibition of mitosis in human CCRF-CEM cells assessed Ser10 H3 phosphorylation positive cells at IC50 concentration after 24 hrs by flow cytometry relative to total cell population (reference value: 1.36%); assay type: functional; parameters: scale not given: the % may be the effect or the level left
Human alphaherpesvirus 1 = experiment: Antiviral activity against human herpesvirus 1 HF infected in African green monkey Vero cells assessed as inhibited virus-induced cytopathic effect incubated for 3 days by XTT assay; assay type: functional, organism-based
CCRF-CEM [4] = experiment: Antiproliferative activity against human CCRF-CEM cells after 3 days by MTS assay; assay type: functional, cell-based; settings: 72 h
Adenosine kinase [5] = target: T1, Adenosine kinase (Homo sapiens, UniProt P55263); experiment: Inhibition of recombinant human ADK using [3H]-adenosine as substrate after 20 mins by TLC scanner-based analysis relative to control
T1 sequence (P55263 whole entry): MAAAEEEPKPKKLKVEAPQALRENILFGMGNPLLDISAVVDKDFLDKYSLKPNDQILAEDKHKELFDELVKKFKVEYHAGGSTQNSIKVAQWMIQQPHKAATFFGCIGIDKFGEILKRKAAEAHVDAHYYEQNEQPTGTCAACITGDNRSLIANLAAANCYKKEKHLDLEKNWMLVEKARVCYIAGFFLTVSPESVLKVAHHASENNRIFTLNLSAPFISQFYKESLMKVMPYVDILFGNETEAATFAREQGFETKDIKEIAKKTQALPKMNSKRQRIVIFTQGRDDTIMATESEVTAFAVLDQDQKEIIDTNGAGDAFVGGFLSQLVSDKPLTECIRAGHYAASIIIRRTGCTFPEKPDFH
Summary of the method: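 ADK inhibition: 50 μM adenosine substrate with 10 μM test compound and 97 ng enzyme, 20 min at 37 °C.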

CCRF-CEM [6] = experiment: Inhibition of RNA synthesis in human CCRF-CEM cells assessed as RNA synthesis level at IC50 concentration after 24 hrs by BrU incorporation assay (reference value: 49.89%); assay type: functional; parameters: scale not given: the % may be the effect or the level left
Human orthopneumovirus = experiment: Antiviral activity against Human respiratory syncytial virus A2 infected in Hep2 cells assessed as reduction in virus-induced cytopathic effect incubated for 4 days by CellTiter-Glo viability reagent based assay; assay type: functional, organism-based
CCRF-CEM [7] = experiment: Induction of cell cycle arrest in human CCRF-CEM cells assessed as accumulation at G2/M phase at 5 times IC50 concentration after 24 hrs by propidium iodide-staining based flow cytometry (reference value: 19.22%); assay type: functional
CCRF-CEM [8] = experiment: Induction of cell cycle arrest in human CCRF-CEM cells assessed as accumulation at S phase at 5 times IC50 concentration after 24 hrs by propidium iodide-staining based flow cytometry (reference value: 41.08%); assay type: functional
K562 = experiment: Antiproliferative activity against human K562 cells after 3 days by MTS assay; assay type: functional, cell-based; settings: K562, 72 h
Hepatitis C virus [9] = experiment: Antiviral activity against Hepatitis C virus genotype 2a infected in human Huh-luc replicon cells after 3 days by luciferase assay; assay type: functional, organism-based, Hepacivirus hominis; settings: subtype 2a, 72 h
CCRF-CEM [10] = experiment: Induction of cell cycle arrest in human CCRF-CEM cells assessed as accumulation at subG1 phase at 5 times IC50 concentration after 24 hrs by propidium iodide-staining based flow cytometry (reference value: 3.45%); assay type: functional
Adenosine kinase [11] = target: T1, Adenosine kinase; experiment: Substrate activity at recombinant human ADK assessed as compound phosphorylation at 50 uM after 20 mins in presence of [3H]-adenosine by UPLC; assay type: ADME
HeLa S3 = experiment: Antiproliferative activity against human HeLaS3 cells after 72 hrs by XTT assay; assay type: functional, cell-based; settings: HeLa S3, 72 h
A549 = experiment: Antiproliferative activity against human A549 cells after 3 days by MTS assay; assay type: functional, cell-based; settings: A549, 72 h
MRC5 = experiment: Antiproliferative activity against human MRC5 cells after 3 days by MTS assay; settings: MRC5, 72 h
Influenza A virus = experiment: Antiviral activity against Influenza A virus (A/Mexico/4108/2009(H1N1)) infected in MDCK cells assessed as inhibited virus-induced cytopathic effect incubated for 2 days by XTT assay; assay type: functional, organism-based
CCRF-CEM [12] = experiment: Inhibition of DNA synthesis in human CCRF-CEM cells assessed as DNA synthesis level at 5 times IC50 concentration after 24 hrs by BrdU incorporation assay (reference value: 43.39%); assay type: functional; parameters: scale not given: the % may be the effect or the level left
CCRF-CEM [13] = experiment: Induction of cell cycle arrest in human CCRF-CEM cells assessed as accumulation at G0/G1 phase at 5 times IC50 concentration after 24 hrs by propidium iodide-staining based flow cytometry (reference value: 39.70%); assay type: functional
CCRF-CEM [14] = experiment: Inhibition of RNA synthesis in human CCRF-CEM cells assessed as RNA synthesis level at 5 times IC50 concentration after 24 hrs by BrU incorporation assay (reference value: 49.89%); assay type: functional; parameters: scale not given: the % may be the effect or the level left
[15] = Antiproliferative activity against human K562-TAX cells after 3 days by MTS assay; assay type: functional, cell-based; settings: 72 h
CCRF-CEM [16] = experiment: Induction of cell cycle arrest in human CCRF-CEM cells assessed as accumulation at subG1 phase at IC50 concentration after 24 hrs by propidium iodide-staining based flow cytometry (reference value: 3.45%); assay type: functional
HCT-116 [17] = experiment: Antiproliferative activity against human HCT116 cells after 3 days by MTS assay; assay type: functional, cell-based; settings: HCT-116, 72 h
Coxsackievirus B3 = experiment: Antiviral activity against Human coxsackie B3 Nancy infected in human HeLa cells assessed as inhibited virus-induced cytopathic effect incubated for 2 days by XTT assay; assay type: functional, organism-based
CCRF-CEM [18] = experiment: Induction of cell cycle arrest in human CCRF-CEM cells assessed as accumulation at G0/G1 phase at IC50 concentration after 24 hrs by propidium iodide-staining based flow cytometry (reference value: 39.70%); assay type: functional
dengue virus type 2 = experiment: Antiviral activity against Dengue virus 2 Thailand/16681/84 infected in African green monkey Vero cells assessed as inhibition of virus replication incubated for 3 days by fluorescence microscopy; assay type: functional, organism-based
CCRF-CEM [19] = experiment: Induction of cell cycle arrest in human CCRF-CEM cells assessed as accumulation at S phase at IC50 concentration after 24 hrs by propidium iodide-staining based flow cytometry (reference value: 41.08%); assay type: functional
HL-60 = experiment: Antiproliferative activity against human HL60 cells after 72 hrs by XTT assay; assay type: functional, cell-based; settings: HL-60, 72 h
CCRF-CEM [20] = experiment: Inhibition of DNA synthesis in human CCRF-CEM cells assessed as DNA synthesis level at IC50 concentration after 24 hrs by BrdU incorporation assay (reference value: 43.39%); assay type: functional; parameters: scale not given: the % may be the effect or the level left
[21] = Antiproliferative activity against human CEM-DNR-bulk cells after 3 days by MTS assay; settings: 72 h
Hepatitis C virus [22] = experiment: Antiviral activity against Hepatitis C virus genotype 1b infected in human Huh-luc replicon cells after 3 days by luciferase assay; assay type: functional, organism-based, Hepacivirus hominis; settings: subtype 1b, 72 h
HepG2 = experiment: Antiproliferative activity against human HepG2 cells after 72 hrs by XTT assay; assay type: functional, cell-based; settings: HepG2, 72 h
CCRF-CEM [23] = experiment: Inhibition of mitosis in human CCRF-CEM cells assessed Ser10 H3 phosphorylation positive cells at 5 times IC50 concentration after 24 hrs by flow cytometry relative to total cell population (reference value: 1.36%); assay type: functional; parameters: scale not given: the % may be the effect or the level left
[24] = Cytotoxicity against human Hep2 cells assessed as reduction in cell viability after 3 days by CellTiter-Glo assay; assay type: cell-based; settings: HEp-2 cells

| SMILES | Activity (CCRF-CEM [1]) [%] | IC50 (HCT-116 [2]) [µM] | IC50 (U2OS) [µM] | IC50 (BJ) [µM] | Activity (CCRF-CEM [3]) [%] | Activity (CCRF-CEM [6]) [%] | Activity (CCRF-CEM [7]) [%] | Activity (CCRF-CEM [8]) [%] | Activity (CCRF-CEM [10]) [%] | IC50 (HeLa S3) [µM] | IC50 (A549) [µM] | IC50 (MRC5) [µM] | Activity (CCRF-CEM [12]) [%] | Activity (CCRF-CEM [13]) [%] | Activity (CCRF-CEM [14]) [%] | IC50 [15] [µM] | Activity (CCRF-CEM [16]) [%] | IC50 (HCT-116 [17]) [µM] | Activity (CCRF-CEM [18]) [%] | Activity (CCRF-CEM [19]) [%] | further results |
| --- | --- | --- | --- | --- | --- | --- | --- | --- | --- | --- | --- | --- | --- | --- | --- | --- | --- | --- | --- | --- | --- |
| COc1ncnc2c1c1occc1n2[C@@H]1O[C@H](CO)[C@@H](O)[C@H]1O | 16.65 | 0.3 | 0.43 | 1.09 | 0.56 | 25.36 | 14.07 | 65.39 | 6.82 | 2.31 | 1.93 | 13.4 | 52.74 | 20.54 | 4.3 | 0.3 | 4.23 | 0.28 | 41.52 | 41.82 | Activity (Human alphaherpesvirus 1): inactive; IC50 (CCRF-CEM [4]): 0.18 µM; IC50 (Adenosine kinase [5]): > 10 µM; Activity (Human orthopneumovirus): inactive; IC50 (K562): 0.32 µM; EC50 (Hepatitis C virus [9]): 0.29 µM; Activity (Adenosine kinase [11]): 35%; Activity (Influenza A virus): inactive; Activity (Coxsackievirus B3): inactive; Activity (dengue virus type 2): inactive; IC50 (HL-60): 0.7 µM; Activity (CCRF-CEM [20]): 42.65%; IC50 [21]: 3.12 µM; EC50 (Hepatitis C virus [22]): 0.38 µM; IC50 (HepG2): 2.41 µM; Activity (CCRF-CEM [23]): 0.58%; CC50 at 72 h [24]: > 44.4 µM |
| Nc1ncnc2c1c(-c1cccs1)cn2[C@@H]1O[C@H](CO)[C@@H](O)[C@H]1O | 17.23 | 0.02 | 0.51 | > 50 | 2.09 | 0.91 | 28.98 | 38.71 | 58.53 | 0.02 | 13.1 | > 50 | 10.76 | 32.31 | 57.09 | 0.04 | 29.83 | 0.02 | 20.49 | 62.28 | Activity (CCRF-CEM [20]): 3.59%; IC50 [21]: 0.06 µM; Activity (CCRF-CEM [23]): 0.94% |
